Laboratory results from ChEMBL document CHEMBL4765342, “Substituted benzothiophene and benzofuran derivatives as a novel class of bone morphogenetic Protein-2 upregulators: Synthesis, anti-osteoporosis efficacies in ovariectomized rats and a zebrafish model, and ADME properties” (Eur J Med Chem, 2020).
The source made the active and inactive calls. No cut-off for these calls is given here.

Tests used:
[1] = Permeability across apical to basolateral side in human Caco-2 cells assessed as transepithelial electrical resistance at 10 uM incubated for 2 hrs LC-MS/MS analysis; type: ADME, cell-based; details: caco-2, 2 h
Method in brief: (§1)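 Caco-2 monolayers, apical to basolateral direction. Plates preincubated 30 min at 37 °C, then exposed to 10 µM compound for 2 h at 37 °C without shaking. Donor and receiver samples were quenched, centrifuged and measured by LC/MS/MS, in duplicate. Papp calculated from receiver concentration, area and time. Monolayer integrity checked by TEER and by Lucifer yellow leakage (30 min, 37 °C, ex 485/em 530 nm).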

[2] = Apparent permeability across apical to basolateral side in human Caco-2 cells at 10 uM incubated for 2 hrs LC-MS/MS analysis; type: ADME, cell-based; details: for Papp A→B at 2 h, 10 µM: Caco-2; method in brief: as §1
[3] = Permeability across apical to basolateral side in human Caco-2 cells assessed as […] yellow leakage at 10 uM incubated for 2 hrs LC-MS/MS analysis; type: ADME, cell-based; details: caco-2, 2 h; method in brief: as §1
[4] = in vitro; details: human
[5] = Solubility in PBS buffer at pH 7.4 assessed as precipitation of compound at 625 nM; type: physicochemical; details: pH 7.4, 0.625 µM
[6] = Solubility in PBS buffer at pH 7.4 assessed as precipitation of compound at 156.25 nM; type: physicochemical; details: pH 7.4, 0.15625 µM
[7] = Solubility in PBS buffer at pH 7.4 assessed as precipitation of compound at 1250 nM; type: physicochemical; details: pH 7.4, 1.25 µM
[8] = Solubility in PBS buffer at pH 7.4 assessed as precipitation of compound at 2500 nM; type: physicochemical; details: pH 7.4, 2.5 µM
[9] = Solubility in PBS buffer at pH 7.4 assessed as precipitation of compound at 10000 nM; type: physicochemical; details: pH 7.4, 10 µM
[10] = Solubility in PBS buffer at pH 7.4 assessed as precipitation of compound at 312.5 nM; type: physicochemical; details: pH 7.4, 0.3125 µM
[11] = Solubility in PBS buffer at pH 7.4 assessed as precipitation of compound at 5000 nM; type: physicochemical; details: pH 7.4, 5 µM
[12] = in vitro; details: human; remark: listed apart in the source
[13] = tested on: Rattus norvegicus; assay: Antiosteoporotic activity in Sprague-Dawley rat model of OVX-induced bone loss assessed as increase in trabecular bone volume at 30 mg/kg, ig administered for 3 months with 1 day break after 6 consecutive days administration; type: functional, organism-based
Method in brief: (§2)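 Female SD rats given bilateral ovariectomy (sham: fat tissue removed instead), adapted 1 week beforehand; dosing began on postoperative day 10, n = 10 per group. Test drugs as 3 mg/mL suspension by gavage; raloxifene hydrochloride at 0.5 mg/mL. Controls got water. Tetracycline 30 mg/kg ip 16 and 3 days before euthanasia. Tibia stained sections give trabecular morphology and TBV%. BMD of L4-6 measured by densitometry under pentobarbital 45 mg/kg anaesthesia. Reported as mean ± SD.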

[14] = tested on: Rattus norvegicus; assay: Antiosteoporotic activity in Sprague-Dawley rat model of OVX-induced bone loss assessed as increase in trabecular bone mineral density at 30 mg/kg, ig administered for 3 months with 1 day break after 6 consecutive days administration; type: functional, organism-based; method in brief: as §2
[15] = tested on: Rattus norvegicus; assay: Antiosteoporotic activity in Sprague-Dawley rat model of OVX-induced bone loss assessed as increase in number of trabeculae at 30 mg/kg, ig administered for 3 months with 1 day break after 6 consecutive days administration; type: functional, organism-based; method in brief: as §2
[16] = tested on: Rattus norvegicus; assay: Antiosteoporotic activity in Sprague-Dawley rat model of OVX-induced bone loss assessed as increase in thickness of trabeculae at 30 mg/kg, ig administered for 3 months with 1 day break after 6 consecutive days administration; type: functional, organism-based; method in brief: as §2
[17] = tested on: Rattus norvegicus; assay: Antiosteoporotic activity in Sprague-Dawley rat model of OVX-induced bone loss assessed as narrowed gap between trabeculae at 30 mg/kg, ig administered for 3 months with 1 day break after 6 consecutive days administration; type: functional, organism-based; method in brief: as §2
[18] = Toxicity in Kunming mouse assessed as organism death administered orally for 3 days and observed for 17 days starting from drug administration; details: in vivo, po, 408 h, time 17 day

| Compound | solubility [5] | solubility [6] | solubility [7] | solubility [8] | solubility [9] | solubility [10] | solubility [11] | further results |
| --- | --- | --- | --- | --- | --- | --- | --- | --- |
| CN/C(=N/CCSCc1nc[nH]c1C)NC#N [CIMETIDINE] |  |  |  |  |  |  |  | Activity [1]: 318 Ω·cm²; Papp A→B at 2 h, 10 µM [2]: 0.679 ×10⁻⁶ cm/s; Activity [3]: 0.134% |
| O=C(O)Cc1ccccc1Nc1c(Cl)cccc1Cl [DICLOFENAC] |  |  |  |  |  |  |  | microsomal CLint at 0.5 h, 100 µM ([4]; microsomes): 197 µL/min/mg |
| COc1ccc2cc(C(=O)NCCN(C)C)oc2c1 | Soluble | Soluble | Soluble | Soluble | Insoluble | Soluble | Insoluble |  |
| COc1ccc2cc(C(=O)OCCN3CCOCC3)oc2c1 | Soluble | Soluble | Soluble | Soluble | Insoluble | Soluble | Soluble |  |
| COc1ccc2cc(C(=O)OCCCN(C)C)oc2c1 | Soluble | Soluble | Soluble | Soluble | Insoluble | Soluble | Soluble |  |
| CC[C@H]1OC(=O)[C@H](C)[C@@H](O[C@H]2C[C@@](C)(OC)[C@@H](O)[C@H](C)O2)[C@H](C)[C@@H](O[C@@H]2O[C@H](C)C[C@H](N(C)C)[C@H]2O)[C@](C)(O)C[C@@H](C)C(=O)[C@H](C)[C@@H](O)[C@]1(C)O [ERYTHROMYCIN] |  |  |  |  |  |  |  | Activity [1]: 396 Ω·cm²; Papp ([2]; caco-2, 2 h, 10 µM): 0.0324 10^-6 cm/s; Activity [3]: 0.137% |
| CN(C)CCCOc1nn(Cc2ccccc2)c2ccccc12 [BENZYDAMINE] |  |  |  |  |  |  |  | half-life at 0.5 h, 100 µM ([12]; microsomes): 43.1 min; microsomal CLint at 0.5 h, 100 µM ([4]; microsomes): 16.1 µL/min/mg |
| CCOc1ccc(NC(C)=O)cc1 [PHENACETIN] |  |  |  |  |  |  |  | half-life at 0.5 h, 100 µM ([12]; microsomes): 26.5 min; microsomal CLint at 0.5 h, 100 µM ([4]; liver microsomes): 26.2 µL/min/mg |
| COc1ccc2cc(C(=O)OCCN(C)C)oc2c1 [listing 1 of 2 here] | Soluble | Soluble | Soluble | Soluble | Insoluble | Soluble | Soluble |  |
| O=C(OCCN1CCOCC1)c1cc2cc3c(cc2s1)OCO3 [listing 1 of 2 here] |  |  |  |  |  |  |  | Activity [13]: Active; Activity [14]: Active |
| CC(=O)c1cc2ccccc2s1 |  |  |  |  |  |  |  | half-life at 0.5 h, 100 µM ([12]; liver microsomes): 1.25 min; Activity [1]: 351 Ω·cm²; Activity [13]: Active; Activity [15]: Active; Activity [16]: Active; microsomal CLint at 0.5 h, 100 µM ([4]; liver microsomes): > 300 µL/min/mg; Activity [17]: Active; Papp A→B at 2 h, 10 µM [2]: 22.1 ×10⁻⁶ cm/s; Activity [3]: 0.179%; Activity [14]: Active |
| CN(C)CCCOC(=O)c1cc2cc3c(cc2s1)OCO3 | Soluble | Soluble | Insoluble | Insoluble | Insoluble | Soluble | Insoluble |  |
| COCCc1ccc(OCC(O)CNC(C)C)cc1 (stereo unspecified) [METOPROLOL] |  |  |  |  |  |  |  | half-life at 0.5 h, 100 µM ([12]; microsomes): 159 min; Activity [1]: 326 Ω·cm²; microsomal CLint at 0.5 h, 100 µM ([4]; liver microsomes): 4.35 µL/min/mg; Papp A→B at 2 h, 10 µM [2]: 32.6 ×10⁻⁶ cm/s; Activity [3]: 0.154% |
| COc1ccc2cc(C(=O)N(C)CCN(C)C)oc2c1 | Soluble | Soluble | Soluble | Soluble | Insoluble | Soluble | Insoluble |  |
| COc1ccc2cc(C(=O)OCCCN(C)C)sc2c1 [listing 1 of 2 here] | Soluble | Soluble | Insoluble | Insoluble | Insoluble | Soluble | Insoluble |  |
| CCOC(=O)c1cc2ccc(OC)cc2s1 | Insoluble | Insoluble | Insoluble | Insoluble | Insoluble | Insoluble | Insoluble |  |
| CCOC(=O)c1cc2cc3c(cc2s1)OCO3 | Insoluble | Soluble | Insoluble | Insoluble | Insoluble | Insoluble | Insoluble |  |
| COc1ccc2cc(C(=O)OCCN(C)C)oc2c1 [listing 2 of 2 here] |  |  |  |  |  |  |  | Activity [13]: Active; Activity [15]: Active; Activity [16]: Active; Activity [17]: Active; Activity [14]: Active |
| COc1ccc2cc(C(=O)OCCCN(C)C)sc2c1 [listing 2 of 2 here] |  |  |  |  |  |  |  | Activity [13]: Active; Activity [14]: Active |
| CN(C)CCNC(=O)c1cc2cc3c(cc2s1)OCO3 | Soluble | Soluble | Insoluble | Insoluble | Insoluble | Soluble | Insoluble |  |
| COc1ccc2cc(C(=O)OCCN(C)C)oc2c1.CS(=O)(=O)O |  |  |  |  |  |  |  | LD50 [18]: > 500 mg/kg/day |
| COc1ccc2cc(C(=O)OCCP(=O)([O-])[O-])oc2c1.[Na+].[Na+] |  |  |  |  |  |  |  | LD50 [18]: > 500 mg/kg/day |
| O=C(OCCN1CCOCC1)c1cc2cc3c(cc2s1)OCO3 [listing 2 of 2 here] | Soluble | Soluble | Soluble | Insoluble | Insoluble | Soluble | Insoluble |  |
| COc1ccc2cc(C(=O)OCCP(=O)(O)O)oc2c1 [listing 1 of 2 here] | Soluble | Soluble | Soluble | Soluble | Soluble | Soluble | Soluble |  |
| CCCCOC(=O)c1cc2ccc(OC)cc2s1 | Insoluble | Soluble | Insoluble | Insoluble | Insoluble | Soluble | Insoluble |  |
| COc1ccc2cc(C(=O)OCCCN(C)C)sc2c1.CS(=O)(=O)O |  |  |  |  |  |  |  | LD50 [18]: > 500 mg/kg/day |
| COc1ccc2cc(C(=O)OCP(=O)(O)O)oc2c1 | Soluble | Soluble | Soluble | Soluble | Insoluble | Soluble | Soluble |  |
| COc1ccc2cc(C(=O)OCCP(=O)(O)O)oc2c1 [listing 2 of 2 here] |  |  |  |  |  |  |  | Activity [13]: Active; Activity [14]: Active |
| CN(C)CCOC(=O)c1cc2cc3c(cc2s1)OCO3 | Soluble | Soluble | Soluble | Insoluble | Insoluble | Soluble | Insoluble |  |
| CS(=O)(=O)O.O=C(OCCN1CCOCC1)c1cc2cc3c(cc2s1)OCO3 |  |  |  |  |  |  |  | LD50 [18]: > 500 mg/kg/day |
